In one data set the test system is Acinetobacter baumannii. In words: Antibioflim activity in Acinetobacter baumannii ATCC 19606 after 24 hrs by general static inhibition assay. Type of data set: functional, ATCC 19606 = CIP 70.34 = JCM 6841. Summed up:
(§1)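 Static biofilm inhibition: overnight wild-type culture subcultured to OD600 0.01 in LBNS (PA14) or LB (A. baumannii) containing compound (DMSO stocks), in PVC 96-well plates; covered, sealed, stationary 37 °C for 24 h. Wells washed with water, stained with 0.1% crystal violet for 30 min at ambient temperature, washed, and stain solubilized in 95% ethanol. Read-out is OD540.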

Data set [1] has as its system Pseudomonas aeruginosa. In words: Antibioflim activity in Pseudomonas aeruginosa PA14 after 24 hrs by general static inhibition assay. The class given is functional, organism-based. The conditions noted are these: for pIC50: Pseudomonas aeruginosa, PA14, 24 h, read-out: IC50. Summed up:
as §1

In data set [2] the test system is Pseudomonas aeruginosa. Nature of the data set: Antibioflim activity in Pseudomonas aeruginosa PA14 at 100 uM after 24 hrs by general static inhibition assay. The class given is functional. The conditions noted are these: PA14, 24 h. Put shortly: as §1
Data set [3] relates to Pseudomonas aeruginosa. In words: Antibioflim activity in Pseudomonas aeruginosa PA14 after 24 hrs by general static dispersion assay. The class given is functional. Put shortly:
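Static dispersion: wild-type PA14 subcultured to OD600 0.05 in LBNS in PVC 96-well plates, sealed, biofilm formed stationary at room temperature for 24 h. Medium replaced with fresh medium plus compound, then stationary 37 °C for 24 h. Crystal violet 0.1% for 30 min, ethanol-solubilized, read at OD540. Percent dispersion is treated versus untreated established biofilm.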

The next data set has as its system Caenorhabditis elegans. Nature of the data set: Toxicity in Caenorhabditis elegans L4 stage larva assessed as toxicity threshold after 6 to 7 days. The class given is organism-based. The conditions noted are these: in vivo. Summed up:
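Synchronized C. elegans N2 L1s (bleach egg prep, M9 starvation) grown on NGM/OP50 at 20 °C to L4. Two L4s per well in S medium with 5% HB101, compound 100 µM–1 mM, final DMSO 0.8–1.0%, in triplicate. Plates shaken at 22.5 °C for 6–7 days. Wells scored on day 4 and day 6/7 for clearing and population size. Threshold narrowed in 100 µM steps.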

Data set [4] relates to Pseudomonas aeruginosa. Nature of the data set: Inhibition of biofilm formation against Pseudomonas aeruginosa PA14 after 24 hrs. Conditions: PA14, 24 h.
Data set [5] has as its system Pseudomonas aeruginosa. Nature of the data set: Antibioflim activity in Pseudomonas aeruginosa PAO1. The class given is functional, organism-based.

pIC50: −log10 of the molar value. Active and inactive are the calls of the source.

Turning to `Cc1ccc(F)cc1NC(=O)NCCCc1c[nH]c(N)n1.Cl`, the “inhibition (INH)” value with Acinetobacter baumannii is given as 12%. Besides, in the data set with Pseudomonas aeruginosa [1], the pIC50 is 4.33. In addition, in the data set with Pseudomonas aeruginosa [2], at 100 µM the inhibition was 81%. Besides, the outcome with Pseudomonas aeruginosa [3] was inactive.
For `Cl.Nc1nc(CCCNS(=O)(=O)c2cccc(C(=O)O)c2)c[nH]1`, the “inhibition (INH)” value in the data set with Acinetobacter baumannii is listed as 11%. In addition, the IC50 entry in the data set on Pseudomonas aeruginosa [1] was “Not Active”. Moreover, in the data set on Pseudomonas aeruginosa [2], the inhibition at 100 µM turned out to be 14%. The result in the data set on Pseudomonas aeruginosa [3] was inactive.
The matching figures for `Cl.Nc1nc(CCCNS(=O)(=O)c2ccccc2F)c[nH]1`: 11%, “Not Active”, 43% and “inactive”.
Take `CCCCCCS(=O)(=O)NCCCc1c[nH]c(N)n1.Cl`: in the data set with Acinetobacter baumannii, the “inhibition (INH)” value worked out at 24%. Also, the pIC50 in the data set on Pseudomonas aeruginosa [1] and with Pseudomonas aeruginosa [4] was 4.99 throughout. In the data set on Pseudomonas aeruginosa [2], this compound yielded an inhibition at 100 µM of 80%. The Activity is 42% in the data set on Pseudomonas aeruginosa [3] and more than 1 mM in the data set on Caenorhabditis elegans.
Regarding `Cl.Nc1nc(CCCNS(=O)(=O)c2ccc(Br)cc2)c[nH]1`, in the data set on Acinetobacter baumannii, the “inhibition (INH)” value worked out at 25%. The pIC50 in the data set with Pseudomonas aeruginosa [1] was 4.71. In the data set with Pseudomonas aeruginosa [2], testing at 100 µM gave an inhibition of 85%. For the same compound, in the data set on Pseudomonas aeruginosa [3], the result was inactive.
For the compound `CCOc1ccc(NC(=O)NCCCc2c[nH]c(N)n2)cc1.Cl`, in the data set on Acinetobacter baumannii, the “inhibition (INH)” value was 11%. Besides, in the data set on Pseudomonas aeruginosa [1], the pIC50 is 4.30. The compound further gave an inhibition at 100 µM with Pseudomonas aeruginosa [2] of 81%. Besides, the result in the data set with Pseudomonas aeruginosa [3] was inactive.
Consider `Cl.Nc1nc(CCCNC(=O)Nc2ccccc2)c[nH]1`, for which, in the data set with Acinetobacter baumannii, the “inhibition (INH)” value was determined as 29%. Further, the IC50 entry with Pseudomonas aeruginosa [1] was “Not Active”. The same compound showed an inhibition at 100 µM in the data set with Pseudomonas aeruginosa [2] of 35%. Besides, the result in the data set on Pseudomonas aeruginosa [3] was inactive.
`CCCCCCc1cn(CCCc2c[nH]c(N)n2)nn1`: the Activity in the data set on Caenorhabditis elegans is on record as more than 1 mM.
For `Cl.Nc1nc(CCCNS(=O)(=O)c2ccc3ccccc3c2)c[nH]1`, the “inhibition (INH)” value in the data set on Acinetobacter baumannii is listed as 26%. Further, the pIC50 in the data set on Pseudomonas aeruginosa [1] is 4.81. Besides, the inhibition at 100 µM with Pseudomonas aeruginosa [2] turned out to be 93%. In addition, the outcome with Pseudomonas aeruginosa [3] was inactive.
Take `Cl.Nc1nc(CCCNC(=S)NC2CCCCC2)c[nH]1`: the “inhibition (INH)” value in the data set with Acinetobacter baumannii is listed as 14%. The pIC50 in the data set on Pseudomonas aeruginosa [1] and in the data set on Pseudomonas aeruginosa [4] was 4.65 each time. In the data set with Pseudomonas aeruginosa [2], the inhibition at 100 µM came to 89%. The Activity with Pseudomonas aeruginosa [3] amounted to 25%.
For the compound `Cl.Nc1nc(CCCNS(=O)(=O)c2ccc(C(F)(F)F)cc2)c[nH]1`, in the data set on Acinetobacter baumannii, the “inhibition (INH)” value was 23%. The pIC50 in the data set on Pseudomonas aeruginosa [1] was 4.60. For the same compound, the inhibition at 100 µM with Pseudomonas aeruginosa [2] stood at 92%. Besides, in the data set on Pseudomonas aeruginosa [3], the outcome was inactive.
`Cl.Nc1nc(CCCNC(=O)NC2CCCCCC2)c[nH]1`: the “inhibition (INH)” value in the data set on Acinetobacter baumannii is on record as less than 5%. Also, in the data set with Pseudomonas aeruginosa [1], the IC50 entry was “Not Active”. In the data set with Pseudomonas aeruginosa [2], the inhibition at 100 µM was 70%. Besides, the outcome in the data set on Pseudomonas aeruginosa [3] was inactive.
Regarding `CCCCCCNC(=O)CCCc1c[nH]c(N)n1`, the Activity in the data set on Caenorhabditis elegans was more than 1 mM.
As to `CCCCCCC(CCCCCC)NC(=O)CCCc1c[nH]c(N)n1`, the Activity in the data set on Caenorhabditis elegans turned out to be 0.95 mM.
For `CCCCCCNC(=O)NCCCc1c[nH]c(N)n1.Cl`, the “inhibition (INH)” value in the data set on Acinetobacter baumannii is reported as 28%. Besides, the pIC50 in the data set on Pseudomonas aeruginosa [1] is 4.45. The compound further came in with an inhibition at 100 µM in the data set on Pseudomonas aeruginosa [2] of 94%. Also, in the data set on Pseudomonas aeruginosa [3], the outcome was inactive.
`Cc1cc(C)cc(S(=O)(=O)NCCCc2c[nH]c(N)n2)c1.Cl`: the “inhibition (INH)” value in the data set with Acinetobacter baumannii is on record as 17%. For the same compound, the pIC50 in the data set with Pseudomonas aeruginosa [1] was 4.34. This compound registered an inhibition at 100 µM in the data set with Pseudomonas aeruginosa [2] of 87%. For the same compound, the outcome with Pseudomonas aeruginosa [3] was inactive.
On to `Nc1ncc(/C=C/CNC(=O)c2cc(Br)c(Br)[nH]2)[nH]1` [OROIDIN], for which the pIC50 with Pseudomonas aeruginosa [5] is 3.72; with Pseudomonas aeruginosa [1] it was 3.80. Besides, in the data set on Caenorhabditis elegans, the Activity came to 0.65 mM.
As to `Cl.Nc1nc(CCCNS(=O)(=O)c2cccc3cccnc23)c[nH]1`, the “inhibition (INH)” value in the data set with Acinetobacter baumannii was found to be 17%. Also, the IC50 result in the data set on Pseudomonas aeruginosa [1] is “Not Active”. The same compound came in with an inhibition at 100 µM with Pseudomonas aeruginosa [2] of 50%. The result in the data set with Pseudomonas aeruginosa [3] was inactive.
Regarding `Cc1ccc(S(=O)(=O)NCCCc2c[nH]c(N)n2)cc1.Cl`, the “inhibition (INH)” value with Acinetobacter baumannii worked out at 8%. Also, the IC50 result in the data set with Pseudomonas aeruginosa [1] is “Not Active”. In the data set with Pseudomonas aeruginosa [2], this compound gave an inhibition at 100 µM of 45%. Besides, the outcome with Pseudomonas aeruginosa [3] was inactive.
As to `Cn1c(C(=O)NCCCc2c[nH]c(N)n2)cc(Br)c1Br` [DIHYDROSVENTRIN], in the data set on Caenorhabditis elegans, the Activity amounted to 0.48 mM.
`CC(=O)c1cccc(NC(=O)NCCCc2c[nH]c(N)n2)c1.Cl`: the “inhibition (INH)” value in the data set on Acinetobacter baumannii is 11%. Also, in the data set with Pseudomonas aeruginosa [1], the IC50 result was “Not Active”. The same compound came in with an inhibition at 100 µM in the data set on Pseudomonas aeruginosa [2] of 69%. Besides, the outcome with Pseudomonas aeruginosa [3] was inactive.
In the case of `Cl.Nc1nc(CCCNC(=O)Nc2ccc(F)c(Cl)c2)c[nH]1`, the “inhibition (INH)” value in the data set with Acinetobacter baumannii was 18%. Besides, the pIC50 with Pseudomonas aeruginosa [1] and in the data set on Pseudomonas aeruginosa [4] was 4.59 throughout. Moreover, the inhibition at 100 µM with Pseudomonas aeruginosa [2] is 90%. Also, in the data set with Pseudomonas aeruginosa [3], the Activity stood at 55%.
For `Cl.Nc1nc(CCCNC(=S)Nc2ccccc2)c[nH]1`, in the data set on Acinetobacter baumannii, the “inhibition (INH)” value came to 8%. For the same compound, the pIC50 with Pseudomonas aeruginosa [1] is 4.57. Moreover, 100 µM produced 90% inhibition with Pseudomonas aeruginosa [2]. Further, the outcome with Pseudomonas aeruginosa [3] was inactive.
As to `Cl.Nc1nc(CCCNC(=O)NCc2ccccc2)c[nH]1`, the “inhibition (INH)” value with Acinetobacter baumannii turned out to be 7%. Moreover, in the data set with Pseudomonas aeruginosa [1], the IC50 entry was “Not Active”. The compound further came in with an inhibition at 100 µM in the data set on Pseudomonas aeruginosa [2] of 45%. Also, in the data set on Pseudomonas aeruginosa [3], the outcome was inactive.
Turning to `CCCCCCCCCCCc1c[nH]c(N)n1`, the Activity in the data set with Caenorhabditis elegans is listed as more than 1 mM.

(Values after ChEMBL document CHEMBL1158493, “Amide isosteres of oroidin: assessment of antibiofilm activity and C. elegans toxicity” (J Med Chem, 2009).)
